# Experimental data published in ChEMBL document CHEMBL2311301, “Design, synthesis and characterization of novel 1,2-benzisothiazol-3(2H)-one and 1,3,4-oxadiazole hybrid derivatives: potent inhibitors of Dengue and West Nile virus NS2B/NS3 proteases” (Bioorg Med Chem, 2013).
# How the values were obtained:
# [1] = test system: dengue virus type 2; test: Inhibition of DENV2 NS2B/NS3 protease expressed in Escherichia coli Top 10 F' using Bz-Nle-Lys-Arg-Arg-AMC as substrate at 25 uM by spectroflorometer analysis relative to control
# In short: (§1)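 Protease (DENV2 NS2B-NS3pro 25 nM; WNV NS2B-NS3pro with 5-residue linker 28 nM) incubated with inhibitor in DMSO, 15 min at 37 °C, in 200 mM Tris·HCl pH 9.5, 6 mM NaCl, 30% glycerol. Reaction started with 5.0 μM substrate. AMC release read at ex 380/em 460 nm. No-protease background subtracted; no-inhibitor control taken as 100%. Triplicates.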
# [2] = test system: West Nile virus; test: Inhibition of WNV NS2B/NS3 protease using Bz-Nle-Lys-Arg-Arg-AMC as substrate at 10 uM by spectrofluorometric analysis relative to control; in short: as §1
# [3] = test system: dengue virus type 2; test: Inhibition of DENV2 NS2B/NS3 protease expressed in Escherichia coli Top 10 F' using Bz-Nle-Lys-Arg-Arg-AMC as substrate at 10 uM by spectroflorometer analysis relative to control; in short: as §1
# [4] = test system: West Nile virus; test: Inhibition of WNV NS2B/NS3 protease using Bz-Nle-Lys-Arg-Arg-AMC as substrate at 25 uM by spectrofluorometric analysis relative to control; in short: as §1
# [5] = Inhibition of WNV NS2B/NS3 protease using Bz-Nle-Lys-Arg-Arg-AMC as substrate by spectrofluorometric analysis relative to control; set-up: species or system West Nile virus
# In short: (§2)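 IC50 run in the same single-point format (DENV2 protease 25 nM, WNV protease 28 nM; 15 min preincubation at 37 °C, pH 9.5 Tris buffer, 5.0 μM substrate, fluorescence ex 380/em 460 nm). Twelve inhibitor levels from 10 nM to 25 μM. IC50 from a sigmoidal fit of activity relative to the no-inhibitor control. Triplicates.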
# [6] = Competitive inhibition of DENV2 NS2B/NS3 protease expressed in Escherichia coli Top 10 F' using Bz-Nle-Lys-Arg-Arg-AMC as substrate by Michaelis-Menten equation analysis; set-up: species or system dengue virus type 2
# In short: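 DENV2 NS2B-NS3pro construct (NS2B hydrophilic cofactor joined to NS3 protease via Q-R), 25 nM, in 200 mM Tris·HCl pH 9.5, 6 mM NaCl, 30% glycerol, 0.1% CHAPS at 37 °C. Inhibitor at 0, 1.0, 3.0 and 5.0 μM; substrate 0-50 μM; started with enzyme. Initial rates from AMC fluorescence (ex 380/em 460 nm) every 1.5 min, under 5% conversion. Duplicates, repeated three times. Ki from secondary plot of Km,app against inhibitor.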
# [7] = Inhibition of DENV2 NS2B/NS3 protease expressed in Escherichia coli Top 10 F' using Bz-Nle-Lys-Arg-Arg-AMC as substrate by spectroflorometer analysis relative to control; set-up: species or system dengue virus type 2; in short: as §2
SMILES,inhibition [1] [%],inhibition [2] [%],inhibition [3] [%],inhibition [4] [%],IC50 [5] [µM],Ki [6] [µM],IC50 [7] [µM]
O=c1c2ccccc2sn1C(Cc1ccccc1)c1nnc(-c2cccs2)o1 (centres undefined),69.8,43.7,52.3,59.7,–,–,–
COc1ccc(Cc2nnc(Cn3sc4ccccc4c3=O)o2)cc1,7.9,5.96,5.27,8.68,–,–,–
Cc1nnc(C(Cc2ccccc2)n2sc3ccccc3c2=O)o1 (centres undefined),31.6,22.3,20,40.4,–,–,–
O=c1c2ccccc2sn1C(Cc1ccccc1)c1nnc(-c2cccnc2)o1 (centres undefined),70,55.8,58.1,62.5,–,–,–
CCOc1ccc(-c2nnc(C(Cc3ccccc3)n3sc4ccccc4c3=O)o2)cc1 (centres undefined),61.3,56.1,40.6,71.8,–,–,–
N#Cc1ccc(-c2nnc(C(Cc3ccccc3)n3sc4ccccc4c3=O)o2)cc1 (centres undefined),72.9,63.6,63.9,70.9,–,–,–
O=c1c2ccccc2sn1Cc1nnc(-c2cccc(Cl)c2)o1,16.7,6.15,5.21,9.15,–,–,–
CCc1nnc(C(Cc2ccccc2)n2sc3ccccc3c2=O)o1 (centres undefined),34.2,25.1,22.5,44.3,–,–,–
O=c1c2ccccc2sn1C(Cc1ccccc1)c1nnc(-c2ccc(Cl)cc2)o1 (centres undefined),70.5,53.5,53.2,63.2,–,–,–
O=c1c2ccccc2sn1C(CCc1ccccc1)c1nnc(-c2cccc(Cl)c2)o1 (centres undefined),35,23.9,26.1,33.9,–,–,–
O=c1c2ccccc2sn1C(Cc1ccccc1)c1nnc(-c2cccc(Cl)c2)o1 (centres undefined),42.1,29,34.3,43.1,–,–,–
O=c1c2ccccc2sn1C(Cc1ccccc1)c1nnc(-c2ccncc2)o1 (centres undefined),70.9,63.1,62.4,72.7,–,–,–
COc1ccc(-c2nnc(C(Cc3ccccc3)n3sc4ccccc4c3=O)o2)cc1 (centres undefined),80,68.6,65.5,73.4,4.22,3.61,3.75
COc1ccc(Cc2nnc(C(Cc3ccccc3)n3sc4ccccc4c3=O)o2)cc1 (centres undefined),38.6,24.2,28.5,34.9,–,–,–
O=c1c2ccccc2sn1Cc1nnc(-c2cccc(F)c2)o1,9.11,7.68,3.24,10.1,–,–,–
O=c1c2ccccc2sn1C(Cc1ccccc1)c1nnc(Cc2ccccc2)o1 (centres undefined),31.2,20.5,22.4,30.1,–,–,–
O=c1c2ccccc2sn1C(Cc1cccc(F)c1)c1nnc(-c2cccc(Cl)c2)o1 (centres undefined),31.6,27.4,16,35.6,–,–,–
O=c1c2ccccc2sn1C(Cc1ccccc1)c1nnc(-c2ccc(F)cc2)o1 (centres undefined),75.7,51.1,60.3,59.1,–,–,–
O=c1c2ccccc2sn1Cc1nnc(Cc2ccccc2)o1,16.4,8.27,3.56,14.7,–,–,–
O=c1c2ccccc2sn1C(Cc1ccccc1)c1nnc(-c2ccccc2)o1 (centres undefined),69.2,51.7,56.7,64.1,–,–,–
O=c1c2ccccc2sn1C(Cc1ccccc1)c1nnc(-c2cccc(F)c2)o1 (centres undefined),50.9,30.4,39,38.9,–,–,–
O=c1c2ccccc2sn1C(Cc1ccccc1)c1nnc(-c2ccco2)o1 (centres undefined),64.7,44.3,52.3,57.7,–,–,–
CCCc1nnc(C(Cc2ccccc2)n2sc3ccccc3c2=O)o1 (centres undefined),36.7,34.9,25.6,46.2,–,–,–
COc1ccc(Cc2nnc(C(C)n3sc4ccccc4c3=O)o2)cc1 (centres undefined),17.8,4.17,8.08,9.79,–,–,–
